Assay results: ChEMBL document CHEMBL1156309, “Design and optimization of a substituted amino propanamide series of renin inhibitors for the treatment of hypertension” (Bioorg Med Chem Lett, 2010)

What was measured:
Renin [1] = target: T1, Renin (Homo sapiens, UniProt P00797); test: Inhibition of human recombinant renin in human citreated-plasma
T1 sequence (P00797 whole entry): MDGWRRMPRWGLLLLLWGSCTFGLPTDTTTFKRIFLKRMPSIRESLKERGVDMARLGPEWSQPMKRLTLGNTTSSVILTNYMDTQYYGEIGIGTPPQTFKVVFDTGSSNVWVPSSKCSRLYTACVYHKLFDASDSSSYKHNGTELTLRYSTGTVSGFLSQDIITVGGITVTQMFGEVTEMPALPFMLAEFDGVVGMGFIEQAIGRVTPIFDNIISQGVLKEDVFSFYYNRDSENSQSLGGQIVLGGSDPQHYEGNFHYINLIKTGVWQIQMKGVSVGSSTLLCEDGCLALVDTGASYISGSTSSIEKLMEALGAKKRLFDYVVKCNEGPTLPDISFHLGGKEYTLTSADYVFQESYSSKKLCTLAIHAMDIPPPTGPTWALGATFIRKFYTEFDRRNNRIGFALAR
Method in brief: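 Pooled human citrate plasma supplemented with recombinant human renin (150 pg/mL final). Compounds in DMSO at various concentrations added to plasma mixed with trapping anti-Angl antibody (final antiserum dilution 1:50,000) in Tris/EDTA, pH 7.2; incubation 2 h at 37 °C. Angl accumulation read by immunoassay; IC50 from curve fit. Average of at least two replicates.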

Renin [2] = target: T1, Renin; test: Inhibition of human recombinant renin in PBS buffer at pH 7.4
Method in brief: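 Recombinant human renin (3 pg/µL) in PBS with 1 mM EDTA, 0.1% BSA, pH 7.4, with human tetradecapeptide (1-14) substrate and hydroxyquinoline sulfate. Compounds diluted in DMSO; incubation 3 h at 37 °C. Angl accumulation measured; percent inhibition at each concentration, IC50 from curve fit. Average of at least two replicates.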

[3] = Clearance in Sprague-Dawley rat at 30 mg/kg, po and 5 mg/kg, iv; assay type: ADME, organism-based; conditions: in vivo
Rattus norvegicus = test: Antihypertensive activity in telemetered double-transgenic rat assessed as decrease in blood pressure at 3 mg/kg, po after 2 days; assay type: functional
Method in brief: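 Telemetered double-transgenic rats (n = 8) dosed orally at 3 mpk. Blood pressure monitored by telemetry; maximum fall in mm Hg and duration of action recorded.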

[4] = AUC in Beagle dog at 3 mg/kg, po; assay type: ADME, organism-based, Canis lupus familiaris; parameters: dose 3 mg/kg, route oral; conditions: plasma
[5] = Clearance in Beagle dog at 3 mg/kg, po and 1 mg/kg, iv; assay type: ADME, organism-based, Canis lupus familiaris; conditions: in vivo
[6] = Half life in Beagle dog at 3 mg/kg, po and 1 mg/kg, iv; assay type: ADME, organism-based, Canis lupus familiaris; conditions: in vivo
[7] = Volume of distribution at steady state in Beagle dog at 3 mg/kg, po and 1 mg/kg, iv; assay type: ADME, organism-based, Canis lupus familiaris; conditions: in vivo, read-out: Vdss
[8] = Oral bioavailability in Beagle dog at 3 mg/kg; assay type: ADME, organism-based, Canis lupus familiaris; conditions: in vivo
[9] = AUC in Sprague-Dawley rat at 30 mg/kg, po; assay type: ADME, organism-based; parameters: dose 30 mg/kg, route oral; conditions: plasma
Cytochrome P450 3A4 = Cytochrome P450 3A4 (Homo sapiens, UniProt P08684); test: Inhibition of CYP3A4 after 30 mins; assay type: ADME
[10] = Oral bioavailability in Sprague-Dawley rat at 30 mg/kg; assay type: ADME, organism-based; conditions: in vivo
[11] = Volume of distribution at steady state in Sprague-Dawley rat at 30 mg/kg, po and 5 mg/kg, iv; assay type: ADME, organism-based; conditions: in vivo, read-out: Vdss
Canis familiaris = test: Antihypertensive activity in Beagle assessed as prolongation of CV intervals at 12 uM, iv after 2 days; assay type: functional, Canis lupus familiaris
Method in brief: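 Beagle dogs given compound intravenously up to 12 µM plasma exposure. QTc, PR and QRS intervals monitored for prolongation.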

[12] = Half life in Sprague-Dawley rat at 30 mg/kg, po and 5 mg/kg, iv; assay type: ADME, organism-based; conditions: in vivo

Cytochrome P450 3A4, sequence (P08684 whole entry): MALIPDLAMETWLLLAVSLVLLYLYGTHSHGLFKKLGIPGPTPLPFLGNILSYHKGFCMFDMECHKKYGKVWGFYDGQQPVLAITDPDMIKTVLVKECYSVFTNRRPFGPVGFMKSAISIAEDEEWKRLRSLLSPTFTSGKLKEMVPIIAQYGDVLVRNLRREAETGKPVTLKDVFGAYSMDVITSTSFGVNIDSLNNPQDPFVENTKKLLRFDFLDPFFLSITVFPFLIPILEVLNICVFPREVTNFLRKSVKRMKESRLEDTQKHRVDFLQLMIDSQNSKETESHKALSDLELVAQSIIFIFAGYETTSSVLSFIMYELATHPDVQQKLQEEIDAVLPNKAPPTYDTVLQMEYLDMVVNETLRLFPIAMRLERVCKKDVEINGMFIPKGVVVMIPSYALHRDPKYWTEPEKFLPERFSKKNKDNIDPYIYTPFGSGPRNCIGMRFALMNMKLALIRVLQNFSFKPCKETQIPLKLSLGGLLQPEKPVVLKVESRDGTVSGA

SMILES	IC50 (Renin [1])	IC50 (Renin [2])	also measured
O=C(C(CNCc1ccccc1)Cc1ccc(CCCOc2c(F)ccc(F)c2Cl)cc1)N(Cc1cccc(Cl)c1Cl)C1CC1 (stereo unspecified)	–	260 nM	–
CNCC(Cc1ccc(CCCOc2c(F)ccc(F)c2Cl)cc1)C(=O)N(Cc1cccc(Cl)c1Cl)C1CC1 (stereo unspecified)	350 nM	1.9 nM	–
COCCCc1cc(CN(C(=O)[C@@H](CN)Cc2ccc(CCCOc3c(Cl)cc(C)cc3Cl)cc2)C2CC2)cc(OCCOC)c1	–	–	clearance [3]: 13 mL/min/kg; Activity (Rattus norvegicus): 35 mmHg; AUC [4]: 0.7 µM·h; clearance [5]: 35 mL/min/kg; half-life [6]: 7.5 h; Vd [7]: 15 L/kg; bioavailability [8]: 36%; AUC [9]: 27.5 µM·h; IC50 (Cytochrome P450 3A4): 1300 nM; bioavailability [10]: 48%; Vd [11]: 3.6 L/kg; half-life [12]: 4 h
Cc1cc(Cl)c(OCCCc2ccc(CC(CN)C(=O)N(Cc3cc(CCCN(C)C)ccc3Cl)C3CC3)cc2)c(Cl)c1 (stereo unspecified)	103 nM	1.5 nM	–
COCCCc1ccc(Cl)c(CN(C(=O)C(CN)Cc2ccc(CCCOc3c(Cl)cc(C)cc3Cl)cc2)C2CC2)c1 (racemic)	5.8 nM	0.26 nM	–
Cc1cc(Cl)c(OCCCc2ccc(CC(CN)C(=O)N(Cc3cc(CCCO)ccc3Cl)C3CC3)cc2)c(Cl)c1 (stereo unspecified)	6.4 nM	0.09 nM	–
COCCCc1cc(CN(C(=O)C(CN)Cc2ccc(CCCOc3c(Cl)cc(C)cc3Cl)cc2)C2CC2)c(Cl)c[n+]1[O-] (stereo unspecified)	1.8 nM	0.3 nM	–
NCCC(CC(=O)N(Cc1cccc(Cl)c1Cl)C1CC1)c1ccc(CCCOc2c(F)ccc(F)c2Cl)cc1 (stereo unspecified)	–	650 nM	–
COCCCc1cc(CN(C(=O)C(CN)Cc2ccc(CCCOc3c(Cl)cc(C)cc3Cl)cc2)C2CC2)c(Cl)cn1 (stereo unspecified)	2.2 nM	0.19 nM	–
COCCOc1ccc(Cl)c(CN(C(=O)C(CN)Cc2ccc(CCCOc3c(Cl)cc(C)cc3Cl)cc2)C2CC2)c1 (stereo unspecified)	–	0.21 nM	–
COCCc1ccc(Cl)c(CN(C(=O)C(CN)Cc2ccc(CCCOc3c(Cl)cc(C)cc3Cl)cc2)C2CC2)c1 (stereo unspecified)	–	0.19 nM	–
Cc1cc(Cl)c(OCCCc2ccc(C[C@@H](CN)C(=O)N(Cc3cc(CCCC#N)ccc3Cl)C3CC3)cc2)c(Cl)c1	4.6 nM	0.11 nM	–
COCCCc1cc(Cl)c(Cl)c(CN(C(=O)C(CN)Cc2ccc(CCCOc3c(Cl)cc(C)cc3Cl)cc2)C2CC2)c1 (stereo unspecified)	31 nM	0.26 nM	–

Further compounds by falling IC50 (Renin [2]), results first:

IC50 (Renin [1])	IC50 (Renin [2])	SMILES	also measured
–	210 nM	CC(CN)(Cc1ccc(CCCOc2c(F)ccc(F)c2Cl)cc1)C(=O)N(Cc1cccc(Cl)c1Cl)C1CC1 (stereo unspecified)	–
250 nM	2.9 nM	CC(=O)N(C)Cc1ccc(Cl)c(CN(C(=O)C(CN)Cc2ccc(CCCOc3c(Cl)cc(C)cc3Cl)cc2)C2CC2)c1 (stereo unspecified)	–
21 nM	0.79 nM	NCC(Cc1ccc(CCCOc2c(F)ccc(F)c2Cl)cc1)C(=O)N(Cc1cccc(Cl)c1Cl)C1CC1 (racemic)	–
29 nM	0.4 nM	Cc1cc(Cl)c(OCCCc2ccc(CC(CN)C(=O)N(Cc3cccc(Cl)c3Cl)C3CC3)cc2)c(Cl)c1 (stereo unspecified)	–
10 nM	0.27 nM	Cc1cc(Cl)c(OCCCc2ccc(CC(CN)C(=O)N(Cc3cc(CCC#N)ccc3Cl)C3CC3)cc2)c(Cl)c1 (stereo unspecified)	–
2.4 nM	0.09 nM	COCCCc1ccc(Cl)c(CN(C(=O)[C@H](CN)Cc2ccc(CCCOc3c(Cl)cc(C)cc3Cl)cc2)C2CC2)c1	clearance [3]: 35 mL/min/kg; Activity (Rattus norvegicus): 27 mmHg; AUC [4]: 1.3 µM·h; clearance [5]: 16 mL/min/kg; half-life [6]: 17 h; Vd [7]: 8.4 L/kg; bioavailability [8]: 32%; AUC [9]: 8.3 µM·h; IC50 (Cytochrome P450 3A4): 130 nM; bioavailability [10]: 41%; Vd [11]: 12 L/kg; Activity (Canis familiaris): <5%; half-life [12]: 6 h
